Source: ChEMBL document CHEMBL3124781, “Heat shock protein 70 inhibitors. 1. 2,5'-thiodipyrimidine and 5-(phenylthio)pyrimidine acrylamides as irreversible binders to an allosteric site on heat shock protein 70” (J Med Chem, 2014)
pIC50: −log10 of the molar value. Calls of active or inactive are those of the source. The rule behind the calls is not given here.

Key:
MOLM-13 = assay: Induction of apoptosis in human MOLM13 assessed as caspase 3/7 activation using Z-DEVD-R110 as substrate pretreated for 16 hrs followed by substrate addition by fluorescence-based assay; format: functional, cell-based
Method in brief: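 MOLM-13 cells (30000/well, RPMI) rested up to 24 h at 37 °C, 5% CO2. Treated 16 h with compound or DMSO, in triplicate. Then buffer added containing 10 mM HEPES pH 7.5, 2 mM EDTA, 0.1% CHAPS and 25 μM Z-DEVD-R110. Fluorescence read once stable; % increase in apoptotic cells calculated versus control.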

Kasumi 1 = assay: Growth inhibition of human Kasumi-1 cells expressing p-gp/MDR1 after 72 hrs by Alamar Blue assay; format: functional, cell-based; details: Kasumi 1, 72 h
Method in brief: (§1)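 Cells plated 8000/well (SKBr3, adherent) or 20000/well (Kasumi-1, suspension) and left 24 h at 37 °C. Compound added in triplicate for 72 h. Alamar Blue (50 μM) added; fluorescence (ex 530/em 580 nm) read 6 h later.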

[1] = target: Heat shock protein HSP 90-beta (Homo sapiens, UniProt P08238); assay: Displacement of GM-cy3B from Hsp90 in human SKBR3 cells after 24 hrs by fluorescence polarization assay; parameters: species or system SK-BR-3
Method in brief: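 Final 6 nM GM-cy3B with 3 μg SKBr3 lysate protein; compound in triplicate; geldanamycin as positive control. Shaken 24 h at 4 °C, mP read. Concentration displacing 50% of bound tracer obtained by curve fitting.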

[2] = Growth inhibition of human SKBR3 cells after 72 hrs by Alamar Blue assay; format: functional, cell-based; details: SK-BR-3, 72 h; method in brief: as §1
SK-BR-3 [3] = assay: Induction of apoptosis in human SKBR3 cells assessed as PARP cleavage by Western blotting analysis; format: functional, cell-based
Method in brief: (§2)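 SKBr3 cells at 60–70% confluence treated with compound or DMSO for the indicated times. Lysed in 50 mM Tris pH 7.4, 150 mM NaCl, 1% NP-40. 10–50 μg protein (BCA) resolved by SDS–PAGE and immunoblotted for HER2, Raf-1, or the PARP p85 fragment, with β-actin as loading control.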

[4] = Inhibition of Hsp70 in human SKBR3 cells assessed as RAF1 protein degradation by Western blotting analysis; format: cell-based; details: SK-BR-3; method in brief: as §2
[5] = Inhibition of Hsp70 in human SKBR3 cells assessed as HER2 protein degradation by Western blotting analysis; format: cell-based; details: SK-BR-3; method in brief: as §2
SK-BR-3 [6] = assay: Binding affinity to Hsp70 in human SKBR3 cells after 1 hr by […] in presence of N-(6-Amino-2-((4,6-dimethoxy-2-(4-methylpiperazin-1-yl)-pyrimidin-5-yl)thio)pyrimidin-4-yl)acrylamide; format: cell-based
Method in brief: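 Cells pretreated 2 h with increasing concentrations of soluble competitor, then lysed (20 mM Tris pH 7.4, 25 mM NaCl, 0.1% NP-40). Extract (500 μg protein) incubated overnight with beads carrying biotinylated ligand (50 μM, loaded 1 h at 4 °C). Beads washed in high-salt buffer (1 M NaCl), run on SDS–PAGE, and silver stained.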

SK-BR-3 [7] = assay: (§3) Inhibition of Hsp70 in human SKBR3 cells assessed as inhibition of HOP complex formation after 24 hrs by Western blotting analysis; format: cell-based
Method in brief: (§4)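 SKBr3 cells treated 24 h at the indicated concentrations, then lysed (20 mM Tris pH 7.4, 25 mM NaCl, 0.1% NP-40, protease inhibitors). 500 μg protein immunoprecipitated overnight at 4 °C with anti-Hsp70 BB70 (normal IgG as negative control) and protein G beads. Beads washed five times; co-precipitated HOP detected by Western blot.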

[8] = as §3; format: cell-based; details: SK-BR-3, 24 h; method in brief: as §4
[9] = Inhibition of His-tagged Escherichia coli DNAK assessed as inhibition of DNAJ complex formation

Sequence of Heat shock protein HSP 90-beta (P08238 whole entry): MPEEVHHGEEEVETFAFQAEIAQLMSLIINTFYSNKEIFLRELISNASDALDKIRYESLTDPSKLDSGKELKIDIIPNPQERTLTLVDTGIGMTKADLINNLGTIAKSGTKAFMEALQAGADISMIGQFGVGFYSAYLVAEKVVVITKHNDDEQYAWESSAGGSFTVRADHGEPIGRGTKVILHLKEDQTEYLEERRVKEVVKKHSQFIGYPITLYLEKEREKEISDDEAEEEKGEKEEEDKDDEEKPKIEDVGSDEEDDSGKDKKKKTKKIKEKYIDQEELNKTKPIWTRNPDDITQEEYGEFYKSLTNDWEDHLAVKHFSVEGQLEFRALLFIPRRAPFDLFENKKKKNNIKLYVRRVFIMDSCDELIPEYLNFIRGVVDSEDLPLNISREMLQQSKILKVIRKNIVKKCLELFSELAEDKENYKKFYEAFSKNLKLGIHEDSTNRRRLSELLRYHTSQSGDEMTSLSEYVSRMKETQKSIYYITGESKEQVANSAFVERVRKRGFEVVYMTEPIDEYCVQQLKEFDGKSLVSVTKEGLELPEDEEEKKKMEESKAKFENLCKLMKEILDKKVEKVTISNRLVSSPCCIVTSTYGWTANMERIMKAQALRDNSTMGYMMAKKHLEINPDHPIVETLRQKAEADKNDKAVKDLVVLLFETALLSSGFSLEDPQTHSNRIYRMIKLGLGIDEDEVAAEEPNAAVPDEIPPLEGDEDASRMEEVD

SMILES	pIC50 (MOLM-13)	pIC50 [1]	pIC50 (SK-BR-3 [3])	pIC50 [4]	pIC50 [5]	pIC50 [8]	pIC50 [9]	pIC50 (Kasumi 1)	pIC50 [2]	Activity (SK-BR-3 [6])	inhibition (SK-BR-3 [7])
C=CC(=O)Nc1cc(N)nc(Sc2c(OC)nc(N3CCN(CCOCCOCCOCCOC(=O)CCCC[C@@H]4SC[C@@H]5NC(=O)N[C@@H]54)CC3)nc2OC)n1	–	–	–	–	–	–	–	–	–	Active	–
C=CC(=O)Nc1cccc(Sc2c(OC)nc(N3CCOCC3)nc2OC)c1	4.56	< 3.30	5.00	4.70	4.82	–	–	4.33	4.78	–	–
C=CC(=O)Nc1cc(N)nc(Sc2c(OC)nc(N3CCN(C)CC3)nc2OCCOCCOCCOCCO)n1	4.00	< 3.30	4.00	4.22	4.12	–	–	4.12	4.30	–	–
C=C(C)C(=O)Nc1cccc(Sc2c(OC)nc(N3CCN(C)CC3)nc2OC)c1	4.22	–	–	–	–	–	–	–	–	–	–
C=C(C)C(=O)Nc1ccnc(Sc2c(C)nc(N3CCN(C)CC3)nc2C)n1	4.35	< 3.30	4.40	4.30	4.52	–	–	4.46	4.78	–	–
C=CC(=O)Nc1cccc(Sc2c(OC)nc(N3CCN(C)CC3)nc2OC)c1	–	–	–	–	–	–	–	5.11	–	–	–
C#CCCCn1c(Cc2cc(OC)c(OC)c(OC)c2Cl)nc2c(N)nc(F)nc21	–	–	–	5.60	5.70	–	–	–	5.54	–	–
O=c1c(O)c(-c2cc(O)c(O)c(O)c2)oc2cc(O)cc(O)c12 [MYRICETIN]	–	–	< 4.00	< 4.00	< 4.00	–	4.84	–	–	–	–
C=CC(=O)Nc1ccnc(Sc2c(OC)nc(N3CCCC3)nc2OC)n1	< 4.00	< 3.30	4.60	4.77	4.70	–	–	4.34	5.30	–	–
C=CC(=O)Nc1ccnc(Sc2c(OC)nc(N3CC[N+](C)([O-])CC3)nc2OC)n1	< 4.00	–	–	–	–	–	–	< 4.00	–	–	–
C/C=C/C(=O)Nc1ccnc(Sc2c(C)nc(N3CCN(C)CC3)nc2C)n1	4.49	–	–	–	–	–	–	4.70	–	–	–

The next lines start with results.

pIC50 (MOLM-13)	pIC50 [1]	pIC50 (SK-BR-3 [3])	pIC50 [4]	pIC50 [5]	pIC50 [8]	pIC50 [9]	SMILES	pIC50 (Kasumi 1)	pIC50 [2]	Activity (SK-BR-3 [6])	inhibition (SK-BR-3 [7])
5.14	–	–	–	–	–	–	C=CC(=O)Nc1ccnc(Sc2c(OC)nc(N3CCOCC3)nc2OC)n1	5.70	–	–	–
5.92	< 3.30	5.70	5.77	6.15	–	–	C=CC(=O)Nc1cc(N)nc(Sc2c(OC)nc(N3CCN(C)CC3)nc2OC)n1	6.05	6.10	–	–
5.12	–	–	–	–	–	–	C=CC(=O)Nc1ccnc(Sc2c(OC)nc(OC)nc2OC)n1	–	–	–	–
5.40	< 3.30	5.00	5.51	5.70	–	–	C=CC(=O)Nc1cc(N)nc(Sc2c(OCC)nc(N3CCCCC3)nc2OCC)n1	5.35	5.15	–	–
4.91	–	–	–	–	–	–	C=CC(=O)Nc1ccnc(Sc2c(OC)nc(N3CCCCC3)nc2OC)n1	5.50	–	–	–
4.98	–	–	–	–	–	–	C=CC(=O)Nc1cc(N)nc(Sc2c(OCC)nc(N3CCOCC3)nc2OCC)n1	5.66	–	–	–
4.92	–	–	–	–	–	–	C=CC(=O)Nc1cc(N)nc(Sc2c(OC)nc(N3CCOCC3)nc2OC)n1	–	–	–	–
4.79	< 3.60	5.30	5.12	5.60	–	–	C=CC(=O)Nc1cc(N)nc(Sc2c(OC)nc(N3CCCCC3)nc2OC)n1	4.77	5.05	–	–
5.40	< 3.30	5.12	5.30	5.12	–	–	C=CC(=O)Nc1ccnc(Sc2c(OC)nc(N3CCN(C)CC3)nc2OC)n1	5.90	5.92	–	–
5.40	< 3.30	5.82	5.60	6.00	5.76	–	C=CC(=O)Nc1cc(N)nc(Sc2c(OCC)nc(N3CCN(C)CC3)nc2OCC)n1	6.05	5.96	–	Dose-dependent effect
5.35	< 3.30	5.12	5.46	5.30	–	–	C=CC(=O)Nc1cc(N)nc(Sc2c(OC)nc(N)nc2OC)n1	5.41	5.49	–	–
5.22	< 3.30	5.30	5.30	5.40	–	–	C=CC(=O)Nc1ccnc(Sc2c(C)nc(N3CCN(C)CC3)nc2C)n1	–	5.74	–	–
4.81	–	–	–	–	–	–	C=CC(=O)Nc1ccnc(Sc2c(C)nc(N3CCOCC3)nc2C)n1	4.84	–	–	–
4.84	< 3.30	5.00	–	5.60	–	–	C=CC(=O)Nc1cc(N)nc(Sc2c(OC)nc(N3CCN(CCOCCOCCOCCO)CC3)nc2OC)n1	5.42	5.12	–	–
